Each structure is given as a SMILES string. Activity calls are given as the source filed them. The rule behind the calls is not given here. Bounds are passed on as bounds.

The nature of data set [1]: Octanol-water partition coefficient, log P of the compound by high-performance liquid chromatography. In kind it is physicochemical.
The subject of data set [2] is P388. Briefly: Antitumor activity against mouse P388 cells allografted in mouse assessed as host median survival time at 25 mg/kg/day, ip administered as gum acacia suspension on days 1 to 9 relative to control. In kind it is functional. The conditions noted are these: route intraperitoneal. In short, it runs like this:
(§1)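 Tumored mice got the compound intraperitoneally as a gum acacia suspension once daily on days 1-9 (nine injections), with doses in (mg/kg)/day. Read-out was T/C, the median survival time of treated over control animals as a percentage. Dose-response assays were generally run in duplicate, and the highest T/C per assay is reported with its dose.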

Data set [3] concerns P388. As to the kind of experiment: Antitumor activity against mouse P388 cells allografted in mouse assessed as host median survival time at 50 mg/kg/day, ip administered as gum acacia suspension on days 1 to 9 relative to control. In kind it is functional. The conditions noted are these: route intraperitoneal. In short, it runs like this:
as §1

The subject of the next data set is L1210. Briefly: Growth inhibition of mouse L1210 cells at 0.14 umol/ml after 23 to 46 hrs by coulter counter analysis. The data set is classed as functional, cell-based. Put shortly:
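L1210 cells grown in RPMI 1630 with 16.7% heat-inactivated fetal calf serum and gentamicin 40 µg/mL. Exponentially growing cells were washed and seeded at 1 × 10^5 cells/mL. Drug was added in Me2SO to a final 1.39 ± 0.17 × 10^-7 mol/mL with continuous exposure at 37 °C. Coulter counts at 23 and 46 h gave percent inhibition versus untreated control.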

For data set [4], the system named is P388. Briefly: Antitumor activity against mouse P388 cells allografted in mouse assessed as host median survival time at 100 mg/kg/day, ip administered as gum acacia suspension on days 1 to 9 relative to control. In kind it is functional. The conditions noted are these: route intraperitoneal. Put shortly: as §1
Data set [5] in a line: Antitumor activity against mouse LCC cells allografted in mouse assessed as host median survival time at 12 mg/kg/day, ip administered as gum acacia suspension on days 1 to 9 relative to control. In kind it is functional, Lewis lung carcinoma. The following applies: route intraperitoneal. In short, it runs like this:
as §1

The nature of data set [6]: Antitumor activity against mouse LCC cells allografted in mouse assessed as host median survival time at 50 mg/kg/day, ip administered as gum acacia suspension on days 1 to 9 relative to control. In kind it is functional, Lewis lung carcinoma. The following applies: route intraperitoneal. In short, it runs like this: as §1
A short description of data set [7]: Antineoplastic activity against mouse LCC cells allografted in mouse assessed as increase in host life span at 20 to 200 mg/kg relative to control. The data set is classed as functional, Lewis lung carcinoma. The conditions noted are these: dose mg/kg 20-200.
Data set [8] in a line: Solubility of the compound in water at 25 degC measured per 100 ml. In kind it is physicochemical. The conditions noted are these: buffer.
A short description of data set [9]: Solubility of the compound in ethanol at 25 degC measured per 100 ml. In kind it is physicochemical.
In data set [10] the test system is P388. As to the kind of experiment: Antitumor activity against mouse P388 cells allografted in mouse assessed as host median survival time at 12 mg/kg/day, ip administered as gum acacia suspension on days 1 to 9 relative to control. The data set is classed as functional. The conditions noted are these: route intraperitoneal. In short, it runs like this: as §1

In data set [11] the test system is P388. As to the kind of experiment: Antitumor activity against mouse P388 cells allografted in mouse assessed as host median survival time at 200 mg/kg/day, ip administered as gum acacia suspension on days 1 to 9 relative to control. In kind it is functional. The conditions noted are these: route intraperitoneal. In short, it runs like this: as §1
A short description of data set [12]: Antitumor activity against mouse LCC cells allografted in mouse assessed as host median survival time at 25 mg/kg/day, ip administered as gum acacia suspension on days 1 to 9 relative to control. In kind it is functional, Lewis lung carcinoma. The conditions noted are these: route intraperitoneal. Put shortly:
as §1

Data set [13] relates to P388. As to the kind of experiment: Antitumor activity against mouse P388 cells allografted in mouse assessed as host median survival time at 6 mg/kg/day, ip administered as gum acacia suspension on days 1 to 9 relative to control. In kind it is functional. The following applies: route intraperitoneal. Put shortly:
as §1

The nature of data set [14]: Antitumor activity against mouse LCC cells allografted in mouse assessed as host median survival time at 6 mg/kg/day, ip administered as gum acacia suspension on days 1 to 9 relative to control. In kind it is functional, Lewis lung carcinoma. The conditions noted are these: route intraperitoneal. Put shortly: as §1
Data set [15] is described as follows: Antitumor activity against mouse LCC cells allografted in mouse assessed as host median survival time at 200 mg/kg/day, ip administered as gum acacia suspension on days 1 to 9 relative to control. In kind it is functional, Lewis lung carcinoma. The conditions noted are these: route intraperitoneal. Put shortly: as §1
Data set [16] is described as follows: Antitumor activity against mouse LCC cells allografted in mouse assessed as host median survival time at 100 mg/kg/day, ip administered as gum acacia suspension on days 1 to 9 relative to control. The data set is classed as functional, Lewis lung carcinoma. The conditions noted are these: route intraperitoneal. Put shortly:
as §1

Data set [17] in a line: Antitumor activity against mouse LCC cells allografted in mouse assessed as host median survival time at 3 mg/kg/day, ip administered as gum acacia suspension on days 1 to 9 relative to control. In kind it is functional, Lewis lung carcinoma. The conditions noted are these: route intraperitoneal. Put shortly:
as §1

One may read the logP as a log measure of how a compound divides between an organic and an aqueous phase. As a reminder, the T/C is the result in the treated group divided by that in the control group, in per cent. `CC(=O)C1=C(O)C=C2Oc3c(C(C)=O)c(O[C@@H]4O[C@H](CO)[C@@H](O)[C@H](O)[C@H]4O)c(C)c(O)c3C2(C)C1=O` (some centres not stated) returned a logP in data set [1] of 0.56. Further, the T/C in the data set on P388 [2] was 102%; in the data set on P388 [3], 108%.
Turning to `CC(=O)C1=C(O)CC2Oc3c(C(C)=O)c(O)c(C)c(O)c3C2(C)C1=O` (configuration not stated), the logP in data set [1] was found to be 2.4. Further, the “growth inhibition (GI)” value in the data set on L1210 was “Active”. Further, the T/C in the data set on P388 [2] is 118%; with P388 [4], 128%; in data set [5] it was 107%; in data set [6] it was 107%.
For the molecule `CC(=O)C1=C(O)C=C2Oc3c(C(C)=O)c(O)c(C)c(O)c3[C@]2(C)C1=O` [(-)-USNIC ACID], the Activity in data set [7] is recorded as 35%. Also, the solubility in [8] was less than 10 mg; in [9], 20 mg. Also, in data set [1], the logP turned out to be 2.88. The “growth inhibition (GI)” value in the data set with L1210 was “Active”. The T/C in the data set with P388 [4] worked out at 141%.
In the case of `CC(=O)c1c(O[C@@H]2O[C@H](CO)[C@@H](O)[C@H](O)[C@H]2O)c(C)c(O)c2c1OC1=CC(=O)/C(=C(/C)N)C(=O)C12C` (some centres not stated), the T/C stood at 104% in the data set with P388 [10] and 108% in the data set with P388 [2].
In turn, `CC(=O)Oc1c(C)c(O)c(C(C)=O)c2c1C1(C)C(=O)C(C(C)=O)=C(O)C=C1O2` (configuration not stated) returned a logP in data set [1] of 2.7. Moreover, the “growth inhibition (GI)” value with L1210 was “Active”. In addition, the T/C in the data set on P388 [11] is 113%; in data set [12] it was 118%; in data set [6], 112%.
`COC12CC(O)=C(C(C)=O)C(=O)C1(C)c1c(O)c(C)c(O)c(C(C)=O)c1O2` (mixture of isomers): the logP in data set [1] was 2.3. Moreover, the “growth inhibition (GI)” value in the data set on L1210 is “Active”. For the same molecule, the T/C in the data set on P388 [2] came out at 128%; in the data set on P388 [3] it was 122%; in data set [12], 122%; in [6] it was 106%.
On to `CC(=O)c1c(O)c(C)c(O)c2c1OC1=CC(=O)/C(=C(\C)N)C(=O)C12C` (configuration not stated), for which the logP in [1] was 3.2. Further, the “growth inhibition (GI)” value in the data set on L1210 was “Active”. Also, the T/C was determined as 107% in the data set with P388 [13], 110% in [14] and 111% in [6].
Regarding `CC(=O)c1c(O)c(C)c(O)c2c1OC1=Cc3c(c(C)nn3C)C(=O)C12C` (configuration not stated), the logP in data set [1] was determined as 2.8. In addition, the “growth inhibition (GI)” value in the data set with L1210 is “Active”. Moreover, the T/C is given as 118% in the data set on P388 [3], 103% in data set [5] and 112% in [15].
For the molecule `COC12CC(O)=C(C(C)=O)C(=O)C1(C)c1c(OC(C)=O)c(C)c(O)c(C(C)=O)c1O2` (mixture of isomers), in data set [1], the logP stood at 2.6. In addition, in the data set with L1210, the “growth inhibition (GI)” value is “Active”. For the same molecule, the T/C in the data set on P388 [2] stood at 106%; with P388 [4], 124%; in [6], 108%.
On to `CC(=O)Oc1c(C)c(OC(C)=O)c2c(c1C(C)=O)OC1=CC(O)=C(C(C)=O)C(=O)C12C` (configuration not stated), for which the logP in data set [1] is 2.5. Besides, the “growth inhibition (GI)” value in the data set on L1210 was “Active”. Further, the T/C is 115% with P388 [13], 144% with P388 [11], 111% in [14] and 117% in [5].
In the case of `CC(=O)c1c(O)c(C)c(O)c2c1OC1=Cc3onc(C)c3C(=O)C12C` (configuration not stated), the T/C with P388 [4] is 104%; in data set [6] it was 111%.
Consider `C=C1c2c(O)c(C)c(O)c(C(C)=O)c2OC12C=C(C(=O)O)C(=O)C2` (configuration not stated), for which, in data set [1], the logP came to 1.3. Further, the T/C in the data set with P388 [10] is 112%; in the data set on P388 [2] it was 108%; in data set [6] it was 127%; in data set [16], 109%.
As for `CC(=O)Oc1c(C)c(OC(C)=O)c2c(c1C(C)=O)OC1CC(=O)C(C(C)=O)=C(O)C21C` (mixture of isomers), the logP in [1] came out at 2.3. Moreover, in the data set on L1210, the “growth inhibition (GI)” value was “Active”. The T/C in the data set on P388 [2] came out at 108%; with P388 [3], 112%; in [17] it was 104%; in [6], 114%.
In turn, `CC(=O)c1c(O)c(C)c(O)c2c1OC1=Cc3c(c(C)nn3-c3ccccc3)C(=O)C12C` (configuration not stated) yielded a logP in data set [1] of 3.2. The “growth inhibition (GI)” value in the data set on L1210 is “Active”. The T/C in the data set with P388 [13] turned out to be 122%; in the data set with P388 [11] it was 110%; in data set [12], 111%; in data set [16], 108%.
For the molecule `CC(=O)c1c(O)c(C)c(O)c2c1OC1=CC(=O)c3c(C)noc3C12C` (configuration not stated), in the data set on L1210, the “growth inhibition (GI)” value is “Active”. Moreover, the T/C with P388 [4] came to 114%; in [14], 112%; in [5], 117%.

Values taken from ChEMBL document CHEMBL3244360, “Usnic acid derivatives as potential antineoplastic agents” (J Med Chem, 1979).
